{"data": "Experimental data collected from several papers", "KIT": "Mast/stem cell growth factor receptor Kit (KIT, Homo sapiens, UniProt P10721)", "KIT D816V": "Mast/stem cell growth factor receptor Kit (KIT, Homo sapiens, UniProt P10721, D816V)"}
{"SMILES": "C=CC(=O)Nc1cccc(CN2C(=O)N(c3c(Cl)c(OC)cc(OC)c3Cl)Cc3cnc(NCCCCN(CC)CC)nc32)c1", "target": "KIT", "test": "binding, competition with immobilised ligand", "setting": "10 µM", "endpoint": "remaining binding", "value": "1.2%"}
{"SMILES": "Cn1cc(-c2cccc(N3CCc4c(sc5c4CC(C)(C)C5)C3=O)c2CO)cc(Nc2ccncn2)c1=O", "target": "KIT", "test": "enzyme activity, inhibitor", "setting": "1 µM", "endpoint": "inhibition", "value": "-11%"}
{"SMILES": "C#Cc1n[nH]c2c(-c3cn([C@@H](C)c4ccccc4)c(=O)[nH]c3=O)cc(F)cc12", "target": "KIT", "test": "enzyme activity, inhibitor", "setting": "0.1 µM", "endpoint": "inhibition", "value": "0.1%"}
{"SMILES": "COc1ncccc1-c1cnn2ccc(N3CCN(C(=O)OC(C)C)CC3)nc12", "target": "KIT", "test": "binding, competition with immobilised ligand", "setting": "1 µM", "endpoint": "remaining binding", "value": "84%"}
{"SMILES": "C#Cc1n[nH]c2c(-c3cn(C(C)c4ccccn4)c(=O)[nH]c3=O)cc(F)cc12 (centres unmarked)", "target": "KIT", "test": "enzyme activity, inhibitor", "setting": "1 µM", "endpoint": "inhibition", "value": "-6.3%"}
{"SMILES": "Cc1nn(C)cc1-c1nc2c(N3CCN(Cc4ccc(Cl)cc4)CC3)c(Cl)cnc2[nH]1", "target": "KIT D816V", "test": "binding, competition with immobilised ligand", "setting": "1 µM", "endpoint": "remaining binding", "value": "9.2%"}
{"SMILES": "O=c1[nH]c2ccccc2n1C1CCN(Cc2ccc(-c3[nH]c4cc5ncnc5cc4nc3-c3ccccc3)cc2)CC1", "target": "KIT", "test": "cell-free assay", "setting": "0.5 µM", "endpoint": "remaining signal", "value": "91.7%"}
{"SMILES": "Cn1cncc1[C@@](O)(COc1ccc(C#N)cc1-c1ccc(OC(F)(F)F)cc1)c1ccc(C#N)cc1", "target": "Mast/stem cell growth factor receptor Kit (KIT, Homo sapiens, UniProt P10721, A829P)", "test": "cell-free assay, competition with immobilised ligand", "setting": "1 µM", "endpoint": "remaining binding", "value": "100%"}
{"SMILES": "Cn1cc(-c2cc(F)cc(N3CCn4c(cc5c4CCCC5)C3=O)c2CO)cc(Nc2ccc(N3CCN(C4COC4)CC3)cn2)c1=O", "target": "KIT", "test": "enzyme activity, inhibitor", "setting": "0.1 µM", "endpoint": "inhibition", "value": "5%"}
{"SMILES": "Nc1ncc(-c2nc(N3CCOCC3)nc(N3CCOCC3)n2)c(C(F)F)n1", "target": "KIT D816V", "test": "binding, competition with immobilised ligand", "setting": "10 µM", "endpoint": "remaining binding", "value": "58%"}
{"SMILES": "COCc1c(-c2cc3cc(C)cc(OC)c3s2)c2c(N)ncnn2c1CN1CCNC(=O)C1", "target": "Mast/stem cell growth factor receptor Kit (KIT, Homo sapiens, UniProt P10721, L576P)", "test": "cell-free assay, competition with immobilised ligand", "setting": "1 µM", "endpoint": "inhibition", "value": "93.1%"}
